Reference: ChEMBL document CHEMBL1765016, “Indolylarylsulfones as HIV-1 non-nucleoside reverse transcriptase inhibitors: new cyclic substituents at indole-2-carboxamide” (J Med Chem, 2011)

Key:
[1] = test system: Human immunodeficiency virus 1; experiment: Antiviral activity against […] harboring reverse transcriptase K103N mutant infected in human MT-4 cells assessed as inhibition of virus-induced cytopathicity after 4 days by MTT assay; format: functional, organism-based; conditions: Human immunodeficiency virus 1, MT4, 96 h
How it was run: (§1)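 MT-4 cells at 1 × 10⁵ cells/mL were infected with RT-mutant HIV-1 at a multiplicity of infection of 0.02. They were plated at once with serial compound dilutions (DMSO stocks of 50 mM or higher). […] Virus stocks had been titrated in MT-4 cells as CCID50.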

[2] = test system: Human immunodeficiency virus 1; experiment: Antiviral activity against HIV1 harboring reverse transcriptase E138K mutant infected in human MT-4 cells assessed as inhibition of virus-induced cytopathicity after 4 days by MTT assay; format: functional, organism-based; conditions: Human immunodeficiency virus 1, MT4, 96 h; how it was run: as §1
[3] = Selectivity index, CC50 for human CEM cells to IC50 for HIV1 3B; format: functional, CCRF-CEM
How it was run: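 Ratio of CC₅₀ (Coulter count, mock-infected CEM) to EC₅₀ (CEM, HIV-1 IIIB, microscopic syncytia scoring at day 4).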

[4] = biological target: Human immunodeficiency virus type 1 reverse transcriptase (Human immunodeficiency virus 1, UniProt Q72547, Y181I); experiment: Inhibition of HIV1 reverse transcriptase Y181I mutant expressed in Escherichia coli assessed as incorporation of [3H]dTTP into poly(rA)/oligo(dT) by scintillation counting
How it was run: (§2)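 The RT was recombinant p66(His)/p51 heterodimer, mutant form, expressed in E. coli. TCA-precipitable radioactivity on GF/C filters was read by scintillation. IC50 is the concentration giving 50% inhibition.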

[5] = test system: Human immunodeficiency virus 1; experiment: Antiviral activity against wild type HIV1 3B infected in human CEM cells assessed as inhibition of virus-induced cytopathicity after 4 days by microscopic analysis; format: functional, organism-based; conditions: Human immunodeficiency virus 1, 3B, CCRF-CEM, 96 h
How it was run: (§3)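 CEM cells (~3 × 10⁵ cells/mL) infected with ~100 CCID₅₀ virus per mL, seeded into wells with compound dilutions. Syncytia (giant cell) formation scored microscopically after 4 days at 37 °C. EC₅₀ is the concentration protecting cells by 50%. Values are means of two experiments in triplicate.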

[6] = test system: Human immunodeficiency virus 2; experiment: Antiviral activity against HIV2 isolate ROD infected in human CEM cells assessed as inhibition of virus-induced cytopathicity after 4 days by microscopic analysis; format: functional, organism-based; conditions: Human immunodeficiency virus 2, ISOLATE ROD, CCRF-CEM, 96 h; how it was run: as §3
[7] = test system: Human immunodeficiency virus 1; experiment: Antiviral activity against HIV1 harboring reverse transcriptase Y188L mutant infected in human MT-4 cells assessed as inhibition of virus-induced cytopathicity after 4 days by MTT assay; format: functional, organism-based; conditions: Human immunodeficiency virus 1, MT4, 96 h; how it was run: as §1
[8] = test system: Human immunodeficiency virus 1; experiment: Antiviral activity against HIV1 harboring reverse transcriptase Y181C mutant infected in human MT-4 cells assessed as inhibition of virus-induced cytopathicity after 4 days by MTT assay; format: functional, organism-based; conditions: Human immunodeficiency virus 1, MT4, 96 h; how it was run: as §1
[9] = test system: Human immunodeficiency virus 1; experiment: Antiviral activity against HIV1 harboring reverse transcriptase L100I mutant infected in human MT-4 cells assessed as inhibition of virus-induced cytopathicity after 4 days by MTT assay; format: functional, organism-based; conditions: Human immunodeficiency virus 1, MT4, 96 h; how it was run: as §1
[10] = Cytotoxicity against human CEM cells by coulter counter analysis; format: cell-based; conditions: CEM (CCRF-CEM) cells
How it was run: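 Mock-infected CEM cultures with compound, cell number counted by Coulter counter as percent of untreated control. CC₅₀ (50% reduction in proliferation) was read from plots against concentration. Values are means of two experiments in triplicate.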

[11] = biological target: Human immunodeficiency virus type 1 reverse transcriptase (Human immunodeficiency virus 1, UniProt Q72547, K103N); experiment: Inhibition of HIV1 reverse transcriptase K103N mutant expressed in Escherichia coli assessed as incorporation of [3H]dTTP into poly(rA)/oligo(dT) by scintillation counting; how it was run: as §2
[12] = biological target: Human immunodeficiency virus type 1 reverse transcriptase (Human immunodeficiency virus 1, UniProt Q72547, L100I); experiment: Inhibition of HIV1 reverse transcriptase L100I mutant expressed in Escherichia coli assessed as incorporation of [3H]dTTP into poly(rA)/oligo(dT) by scintillation counting; how it was run: as §2
[13] = biological target: Human immunodeficiency virus type 1 reverse transcriptase (Human immunodeficiency virus 1, UniProt Q72547); experiment: Inhibition of HIV1 wild type reverse transcriptase expressed in Escherichia coli assessed as incorporation of [3H]dTTP into poly(rA)/oligo(dT) by scintillation counting
How it was run: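 Template was poly(rA)/oligo(dT) 10:1 (0.3 μM 3′-OH ends) with 10 μM [³H]dTTP, at 37 °C. TCA-precipitable counts were taken on GF/C filters. IC₅₀ is 50% inhibition of RT activity.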

[14] = test system: Human immunodeficiency virus 1; experiment: Antiviral activity against wild type HIV1 3B infected in human MT-4 cells assessed as inhibition of virus-induced cytopathicity after 4 days by MTT assay; format: functional, organism-based; conditions: Human immunodeficiency virus 1, 3B, MT4, 96 h
How it was run: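 MT-4 cells at 1 × 10⁵ cells/mL, infected at MOI 0.02 (virus titrated as CCID₅₀ in MT-4), dispensed immediately onto serial compound concentrations (DMSO stocks ≥50 mM). Viable cells counted by MTT after 4 days at 37 °C. EC₅₀ is the concentration giving 50% protection of cell viability. Values are means of at least three experiments.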

[15] = test system: Human immunodeficiency virus 1; experiment: Antiviral activity against HIV1 clade C DJ259 infected in PHA-stimulated human PBMC assessed as inhibition of p24 production after 10 to 12 days by ELISA; format: functional, organism-based; conditions: Human immunodeficiency virus 1, clade C DJ259
How it was run: (§4)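 PHA-stimulated (2 μg/mL, 3 days, 37 °C) donor PBMC blasts, washed in PBS, seeded 0.5 × 10⁶ cells/well in RPMI 1640 with 10% fetal calf serum and IL-2 (25 units/mL) containing varying compound concentrations; virus added at 250 pg p24/mL final. Supernatant collected days 10-12 and assayed for HIV-1 core antigen.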

[16] = test system: Human immunodeficiency virus 1; experiment: Antiviral activity against HIV1 clade A UG273 infected in PHA-stimulated human PBMC assessed as inhibition of p24 production after 10 to 12 days by ELISA; format: functional, organism-based; conditions: Human immunodeficiency virus 1, clade A UG273; how it was run: as §4
[17] = test system: Human immunodeficiency virus 1; experiment: Antiviral activity against HIV1 clade A/E ID12 infected in PHA-stimulated human PBMC assessed as inhibition of p24 production after 10 to 12 days by ELISA; format: functional, organism-based; conditions: Human immunodeficiency virus 1, clade A/E ID12; how it was run: as §4
[18] = test system: Human immunodeficiency virus 1; experiment: Antiviral activity against HIV1 group O BCF06 infected in PHA-stimulated human PBMC assessed as inhibition p24 production after 10 to 12 days by ELISA; format: functional, organism-based; conditions: Human immunodeficiency virus 1, group O BCF06; how it was run: as §4
[19] = test system: Human immunodeficiency virus 1; experiment: Antiviral activity against HIV1 clade B BaL infected in PHA-stimulated human PBMC assessed as inhibition of p24 production after 10 to 12 days by ELISA; format: functional, organism-based; conditions: Human immunodeficiency virus 1, clade B BaL; how it was run: as §4

| Structure (SMILES) | EC50 [1] [nM] | EC50 [2] [nM] | Selectivity Index [3] | IC50 [4] [nM] | EC50 [5] [nM] | EC50 [6] [nM] | EC50 [7] [nM] | EC50 [8] [nM] | EC50 [9] [nM] | CC50 [10] [nM] | IC50 [11] [nM] | IC50 [12] [nM] | IC50 [13] [nM] | EC50 [14] [nM] | EC50 [15] [nM] | EC50 [16] [nM] | EC50 [17] [nM] | EC50 [18] [nM] | EC50 [19] [nM] |
| --- | --- | --- | --- | --- | --- | --- | --- | --- | --- | --- | --- | --- | --- | --- | --- | --- | --- | --- | --- |
| Cc1cc(C)cc(S(=O)(=O)c2c(C(=O)NCc3ccccc3)[nH]c3ccc(Br)cc23)c1 | 15 | 51 | 30175 | > 40000 | 5.7 | > 2000 | ≥ 450 | 59 | 11 | 172000 | 1850 | 273 | 1050 | 16 |  |  |  |  |  |
| Cc1cc(C)cc(S(=O)(=O)c2c(C(=O)NCc3ccccc3)[nH]c3ccc([N+](=O)[O-])cc23)c1 | 11 | 16 | 1290 | > 40000 | 6.2 | > 2000 | 470 | 54 | 7 | 8000 | 459 | 14 | 17 | 10 |  |  |  |  |  |
| Cc1cc(C)cc(S(=O)(=O)c2c(C(=O)NCCOc3ccccc3)[nH]c3ccc(Cl)cc23)c1 | > 1000 | 380 | 7962 | > 40000 | 26 | > 10000 | > 1000 | > 1000 | 440 | 207000 | > 40000 | > 40000 | 2390 | 300 |  |  |  |  |  |
| Cc1cc(C)cc(S(=O)(=O)c2c(C(=O)NCN3CCCC3)[nH]c3ccc(Cl)cc23)c1 |  |  | 3333 | 442 | 3.3 | > 2000 |  |  |  | 11000 | 96 | 26 | 12 |  | 0.1 | 0.1 | 0.3 | 0.2 | 0.1 |
| Cc1cc(C)cc(S(=O)(=O)c2c(C(=O)NCCc3ccccc3)[nH]c3ccc(Cl)cc23)c1 | 52 | 65 | 32456 | > 40000 | 5.7 | > 50000 | > 1000 | 100 | 19 | 185000 | 10400 | 27 | 77 | 21 |  |  |  |  |  |
| Cc1cc(C)cc(S(=O)(=O)c2c(C(=O)NCc3ccccc3)[nH]c3ccc(Cl)c(F)c23)c1 |  |  | 2586 | > 40000 | 5.8 | > 2000 |  |  |  | 15000 | 144 | 40 | 40 |  |  |  |  |  |  |
| Cc1cc(C)cc(S(=O)(=O)c2c(C(=O)NCCN3CCCC3)[nH]c3ccc([N+](=O)[O-])cc23)c1 |  |  | 1313 | > 40000 | 16 | > 10000 |  |  |  | 21000 | 1350 | 594 | 280 |  |  |  |  |  |  |
| Cc1cc(C)cc(S(=O)(=O)c2c(C(=O)NCCN3CCOCC3)[nH]c3ccc(Br)cc23)c1 |  |  | 2406 | > 40000 | 170 | > 50000 |  |  |  | 409000 | 1360 | 108 | 63 |  |  |  |  |  |  |
| Cc1cc(C)cc(S(=O)(=O)c2c(C(=O)NCCN3CCOCC3)[nH]c3ccc([N+](=O)[O-])cc23)c1 |  |  | 5250 | > 40000 | 8 | 4900 |  |  |  | 42000 | > 40000 | 421 | 55 |  |  |  |  |  |  |
| Cc1cc(C)cc(S(=O)(=O)c2c(C(=O)NCc3ccccc3)[nH]c3ccc(Cl)cc23)c1 | 11 | 18 |  | > 40000 | 5.7 | > 10000 | 480 | 46 | 6.1 | 244000 | > 40000 | 15 | 21 | 11 |  |  |  |  |  |
| Cc1cc(C)cc(S(=O)(=O)c2c(C(=O)NCCOc3ccccc3)[nH]c3ccc(Br)cc23)c1 |  |  | >17241 | > 40000 | 29 | > 25000 |  |  |  | > 500000 | > 40000 | > 40000 | 4720 |  |  |  |  |  |  |
| Cc1cc(C)cc(S(=O)(=O)c2c(C(=O)NCCN3CCCC3)[nH]c3ccc(Cl)cc23)c1 | 80 | 260 | 418 | > 40000 | 17 | > 2000 | > 1000 | 380 | 84 | 7100 | 660 | 248 | 80 | 19 |  |  |  |  |  |
